{"source": "ChEMBL document CHEMBL1938280", "about": "“Weight loss effects of quaternary salts of 5-amino-1-(chloromethyl)-1,2-dihydro-3H-benz[e]indoles; structure-activity relationships” (Bioorg Med Chem, 2012)", "key": {"Mus musculus [1]": {"tested_on": "Mus musculus", "experiment": "Induction of weight loss in C3H/HeN mouse at 0.47 umol/kg, ip after 60 days (reference value: 27.7 +/- 4.6 %)", "format": "functional"}, "Mus musculus [2]": {"tested_on": "Mus musculus", "experiment": "Toxicity in C3H/HeN mouse assessed as perceptible deterioration in health at 4.2 uM/kg, ip after 60 days", "format": "organism-based", "settings": "in vivo, 1440 h", "outline": "(§1)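 Male C3H/HeN mice, about 50 days old and in groups of 4, received one ip dose in 42% aqueous DMSO on day 1 after 7–10 days of baseline monitoring; vehicle-only animals served as controls. Food and water intake and body weight were recorded 2–3 times weekly for 60 days. General health was checked by observing clinical signs.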"}, "Mus musculus [3]": {"tested_on": "Mus musculus", "experiment": "Toxicity in C3H/HeN mouse assessed as difficulty in drinking at 4.2 uM/kg, ip after 60 days", "format": "organism-based", "settings": "in vivo, 1440 h"}, "Mus musculus [4]": {"tested_on": "Mus musculus", "experiment": "Induction of weight loss in C3H/HeN mouse at 4.2 umol/kg, ip after 60 days (reference value: 30.1 +/- 5.9 %)", "format": "functional"}, "Mus musculus [5]": {"tested_on": "Mus musculus", "experiment": "Toxicity in C3H/HeN mouse assessed as loss of appetite at 4.2 uM/kg, ip after 60 days", "format": "organism-based", "settings": "in vivo, 1440 h", "outline": "as §1"}, "Mus musculus [6]": {"tested_on": "Mus musculus", "experiment": "Toxicity in C3H/HeN mouse assessed as difficulty in eating at 4.2 uM/kg, ip after 60 days", "format": "organism-based", "settings": "in vivo, 1440 h"}, "Mus musculus [7]": {"tested_on": "Mus musculus", "experiment": "Induction of weight loss in C3H/HeN mouse at 1.4 umol/kg, ip after 60 days (reference value: 31.5 +/- 8.2 %)", "format": "functional"}, "Mus musculus [8]": {"tested_on": "Mus musculus", "experiment": "Induction of weight loss in C3H/HeN mouse at 1.4 umol/kg, ip after 60 days (reference value: 26.1 +/- 7.9 %)", "format": "functional"}, "Mus musculus [9]": {"tested_on": "Mus musculus", "experiment": "Induction of weight loss in C3H/HeN mouse at 0.42 umol/kg, ip after 60 days (reference value: 23.6 +/- 3.7 %)", "format": "functional"}, "Mus musculus [10]": {"tested_on": "Mus musculus", "experiment": "Induction of weight loss in C3H/HeN mouse at 0.14 umol/kg, ip after 60 days (reference value: 41.6 +/- 8.7 %)", "format": "functional"}, "Mus musculus [11]": {"tested_on": "Mus musculus", "experiment": "Toxicity in C3H/HeN mouse assessed as mortality at 4.2 umol/kg, ip after 15 days", "format": "organism-based", "settings": "in vivo, 360 h", "outline": "(§2)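 Male C3H/HeN mice, about 50 days old, in groups of 4. Baseline body weight and food and water intake were recorded for 7–10 days before treatment. A single ip injection in 42% aqueous DMSO was given on day 1, with vehicle-only controls. Body weight and food and water intake were then monitored 2–3 times per week for 60 days, with deaths noted.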"}, "Mus musculus [12]": {"tested_on": "Mus musculus", "experiment": "Induction of weight loss in C3H/HeN mouse at 4.2 umol/kg, ip after 60 days (reference value: 26.1 +/- 7.8 %)", "format": "functional"}, "Mus musculus [13]": {"tested_on": "Mus musculus", "experiment": "Toxicity in C3H/HeN mouse assessed as mortality at 4.2 umol/kg, ip", "format": "organism-based", "settings": "in vivo", "outline": "as §2"}, "Mus musculus [14]": {"tested_on": "Mus musculus", "experiment": "Induction of weight loss in C3H/HeN mouse at 4.2 umol/kg, ip after 60 days (reference value: 27.7 +/- 4.6 %)", "format": "functional"}, "Mus musculus [15]": {"tested_on": "Mus musculus", "experiment": "Induction of weight loss in C3H/HeN mouse at 37.8 umol/kg, ip after 60 days (reference value: 31.5 +/- 8.2 %)", "format": "functional"}, "Mus musculus [16]": {"tested_on": "Mus musculus", "experiment": "Induction of weight loss in C3H/HeN mouse at 12.6 umol/kg, ip after 60 days (reference value: 18.8 +/- 1.8 %)", "format": "functional"}, "Mus musculus [17]": {"tested_on": "Mus musculus", "experiment": "Toxicity in C3H/HeN mouse assessed as mortality at 117 umol/kg, ip", "format": "organism-based", "settings": "in vivo", "outline": "as §2"}, "Mus musculus [18]": {"tested_on": "Mus musculus", "experiment": "Induction of weight loss in C3H/HeN mouse at 37.8 umol/kg, ip after 60 days (reference value: 23.9 +/- 4.6 %)", "format": "functional"}, "Mus musculus [19]": {"tested_on": "Mus musculus", "experiment": "Induction of weight loss in C3H/HeN mouse at 50.2 umol/kg, ip after 60 days (reference value: 27.4 +/- 9.4 %)", "format": "functional"}, "Mus musculus [20]": {"tested_on": "Mus musculus", "experiment": "Induction of weight loss in C3H/HeN mouse at 37.8 umol/kg, ip after 60 days (reference value: 35.6 +/- 3.1 %)", "format": "functional"}, "Mus musculus [21]": {"tested_on": "Mus musculus", "experiment": "Induction of weight loss in C3H/HeN mouse at 4.2 umol/kg, ip after 60 days (reference value: 33.3 +/- 5.0 %)", "format": "functional"}, "Mus musculus [22]": {"tested_on": "Mus musculus", "experiment": "Toxicity in C3H/HeN mouse assessed as mortality at 12.6 umol/kg, ip", "format": "organism-based", "settings": "in vivo", "outline": "as §2"}, "Mus musculus [23]": {"tested_on": "Mus musculus", "experiment": "Induction of weight loss in C3H/HeN mouse at 12.6 umol/kg, ip after 60 days (reference value: 41.6 +/- 8.7 %)", "format": "functional"}, "Mus musculus [24]": {"tested_on": "Mus musculus", "experiment": "Induction of weight loss in C3H/HeN mouse at 1130 umol/kg, ip after 18 days (reference value: 12.8 +/- 1.5 %)", "format": "functional"}, "Mus musculus [25]": {"tested_on": "Mus musculus", "experiment": "Induction of weight loss in C3H/HeN mouse at 377 umol/kg, ip after 60 days (reference value: 24.5 +/- 3.5 %)", "format": "functional"}}}
{"smiles": "Cn1c(C[N+](C)(C)Cc2ccc(/C=C/C(=O)N3CC(CCl)c4c3cc(N)c3ccccc43)cc2)ccc1[N+](=O)[O-].[Br-]", "note": "(centres undefined)", "values": [{"measurement": "Activity", "setting": "Mus musculus [1]", "value": 38.3, "unit": "%"}, {"measurement": "Activity", "setting": "Mus musculus [2]", "value": "Non-toxic"}, {"measurement": "Activity", "setting": "Mus musculus [3]", "value": "Non-toxic"}, {"measurement": "Activity", "setting": "Mus musculus [4]", "value": -4.1, "unit": "%"}, {"measurement": "Activity", "setting": "Mus musculus [5]", "value": "Non-toxic"}, {"measurement": "Activity", "setting": "Mus musculus [6]", "value": "Non-toxic"}, {"measurement": "Activity", "setting": "Mus musculus [7]", "value": 19, "unit": "%"}]}
{"smiles": "Cn1c(C[N+](C)(C)Cc2ccc(/C=C/C(=O)N3CC(CCl)c4c3cc(N)c3ccccc43)cc2)ccc1S(C)(=O)=O.[Br-]", "note": "(centres undefined)", "values": [{"measurement": "Activity", "setting": "Mus musculus [8]", "value": -22.8, "unit": "%"}, {"measurement": "Activity", "setting": "Mus musculus [9]", "value": -7.6, "unit": "%"}, {"measurement": "Activity", "setting": "Mus musculus [10]", "value": 44.1, "unit": "%"}]}
{"smiles": "CN(Cc1ccc(/C=C/C(=O)N2CC(CCl)c3c2cc(N)c2ccccc32)cc1)Cc1ccc([N+](=O)[O-])n1C", "note": "(centres undefined)", "values": [{"measurement": "Activity", "setting": "Mus musculus [11]", "value": "Toxic"}, {"measurement": "Activity", "setting": "Mus musculus [12]", "value": 21, "unit": "%"}]}
{"smiles": "C[N+](C)(C)Cc1ccc(/C=C/C(=O)N2CC(CCl)c3c2cc(N)c2ccccc32)cc1.[Cl-]", "note": "(centres undefined)", "values": [{"measurement": "Activity", "setting": "Mus musculus [1]", "value": 17, "unit": "%"}, {"measurement": "Activity", "setting": "Mus musculus [13]", "value": "Toxic"}]}
{"smiles": "Cn1c(C[N+](C)(C)Cc2ccc(/C=C/C(=O)N3CC(CCl)c4c3cc(O)c3ccccc43)cc2)ccc1[N+](=O)[O-].[Br-]", "note": "(centres undefined)", "values": [{"measurement": "Activity", "setting": "Mus musculus [14]", "value": 18.8, "unit": "%"}]}
{"smiles": "Cn1c(C[N+](C)(C)Cc2ccc(/C=C/C(=O)N3CC(CO)c4c3cc(N)c3ccccc43)cc2)ccc1[N+](=O)[O-].[Br-]", "note": "(centres undefined)", "values": [{"measurement": "Activity", "setting": "Mus musculus [15]", "value": 18.8, "unit": "%"}, {"measurement": "Activity", "setting": "Mus musculus [16]", "value": 23.7, "unit": "%"}]}
{"smiles": "Cn1c(C[N+](C)(C)Cc2ccc(/C=C/C(=O)N3CC(CO)c4c3cc(N)c3ccccc43)cc2)ccc1S(C)(=O)=O.[Br-]", "note": "(centres undefined)", "values": [{"measurement": "Activity", "setting": "Mus musculus [17]", "value": "Toxic"}, {"measurement": "Activity", "setting": "Mus musculus [18]", "value": 36.8, "unit": "%"}, {"measurement": "Activity", "setting": "Mus musculus [19]", "value": 42.6, "unit": "%"}]}
{"smiles": "CC1CN(C(=O)/C=C/c2ccc(C[N+](C)(C)Cc3ccc([N+](=O)[O-])n3C)cc2)c2cc(N)c3ccccc3c21.[Br-]", "note": "(centres undefined)", "values": [{"measurement": "Activity", "setting": "Mus musculus [20]", "value": 43.2, "unit": "%"}, {"measurement": "Activity", "setting": "Mus musculus [14]", "value": 26, "unit": "%"}]}
{"smiles": "CC1CN(C(=O)/C=C/c2ccc(C[N+](C)(C)Cc3ccc(S(C)(=O)=O)n3C)cc2)c2cc(N)c3ccccc3c21.[Br-]", "note": "(centres undefined)", "values": [{"measurement": "Activity", "setting": "Mus musculus [20]", "value": 30.4, "unit": "%"}]}
{"smiles": "Cn1c(C[N+](C)(C)CCCCCC(=O)N2CC(CCl)c3c2cc(N)c2ccccc32)ccc1S(C)(=O)=O.O=C([O-])C(F)(F)F", "note": "(centres undefined)", "values": [{"measurement": "Activity", "setting": "Mus musculus [21]", "value": 16.8, "unit": "%"}, {"measurement": "Activity", "setting": "Mus musculus [22]", "value": "Toxic"}]}
{"smiles": "Cn1c(C[N+](C)(C)CCCCCCC(=O)N2CC(CCl)c3c2cc(N)c2ccccc32)ccc1S(C)(=O)=O.O=C([O-])C(F)(F)F", "note": "(centres undefined)", "values": [{"measurement": "Activity", "setting": "Mus musculus [21]", "value": 11.6, "unit": "%"}, {"measurement": "Activity", "setting": "Mus musculus [23]", "value": 2.9, "unit": "%"}]}
{"smiles": "CN(N=O)C(=O)N[C@@H](C=O)[C@@H](O)[C@H](O)[C@H](O)CO", "note": "[STREPTOZOCIN]", "values": [{"measurement": "Activity", "setting": "Mus musculus [24]", "value": -22.1, "unit": "%"}, {"measurement": "Activity", "setting": "Mus musculus [25]", "value": 23.7, "unit": "%"}]}
